Test results from ChEMBL document CHEMBL4138220, “A fluorine scan of a tubulin polymerization inhibitor isocombretastatin A-4: Design, synthesis, molecular modelling, and biological evaluation” (Eur J Med Chem, 2018).
Blank lines part the entries; values can stand above or below the compound they belong to. Activity calls are given as the source filed them. No cut-off for these calls is given here.

Legend:
HCT-116 [1] = assay: Antiproliferative activity against human HCT116 cells after 72 hrs by resazurin-based fluorescence assay; assay type: functional, cell-based; conditions: HCT-116, 72 h
K562 = assay: Antiproliferative activity against human K562 cells after 72 hrs by resazurin-based fluorescence assay; assay type: functional, cell-based; conditions: K562, 72 h
Outline: (§1)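 CellTiter-Blue viability. Cells plated at 5 × 10^3 per well and cultured 24 h, then given compound in DMSO (under 0.1%) for 72 h. Resazurin added for 2 h, fluorescence read at ex 560/em 590 nm. […] Run in triplicate. U87-MG grown in DMEM (4.5 g/L glucose, 10% FCS, 1% glutamine). K562, K562R (doxorubicin-resistant), A549 and MCF7 grown in RPMI 1640 (10% FCS, 1% glutamine). All kept at 37 °C, 5% CO2.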

K-562R = assay: Antiproliferative activity against human K562R cells after 72 hrs by resazurin-based fluorescence assay; assay type: functional, cell-based; outline: as §1
[2] = Inhibition of sheep brain tubulin polymerization assessed as reduction in rate of microtubule assembly by DAPI-fluorescence based assay; set-up: species or system Ovis aries
Outline: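 Sheep brain tubulin purified by two assembly–disassembly cycles, about 10 µM in buffer at pH 6.6 with MgCl2, EGTA and 1 mm GTP. Assembly followed continuously at 37 °C by DAPI fluorescence. IC50 is the concentration halving the maximum assembly rate versus no compound. Reference compounds run the same day. Average of three experiments.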

A549 [3] = assay: Antiproliferative activity against human A549 cells after 72 hrs by resazurin-based fluorescence assay; assay type: functional, cell-based; conditions: A549, 72 h
U-87 MG [4] = assay: Antiproliferative activity against human U87 cells after 72 hrs by resazurin-based fluorescence assay; assay type: functional, cell-based, U-87MG ATCC; outline: as §1
MCF7 = assay: Antiproliferative activity against human MCF7 cells after 72 hrs by resazurin-based fluorescence assay; assay type: functional, cell-based; conditions: MCF7, 72 h; outline: as §1
[5] = Metabolic stability in human liver microsomes at 5 uM preincubated for 5 mins followed NADPH addition measured after 120 mins by UPLC-MS/MS analysis; assay type: ADME, microsome; conditions: read-out: Stability
[6] = Metabolic stability in human plasma at 5 uM after 120 mins by UPLC-MS/MS analysis; assay type: ADME, cell-free; conditions: read-out: Stability
Outline: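 Compound at 5 µM in human plasma at 37°C, sampled from 0 to 120 min. Stopped with acetonitrile, centrifuged, supernatant dried under nitrogen and reconstituted in 0.2% formic acid water/methanol 75/25. Measured by UPLC-MS/MS as % remaining. Procaine was the positive control.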

[7] = Metabolic stability in human liver microsomes at 5 uM after 120 mins in absence of NADPH by UPLC-MS/MS analysis; assay type: ADME, microsome; conditions: read-out: Stability
[8] = Intrinsic clearance in human liver microsomes at 5 uM preincubated for 5 mins followed by NADPH addition measured after 45 mins by UPLC-MS/MS analysis; assay type: ADME, microsome; conditions: read-out: CLH
PBL [9] = assay: Cytotoxicity against human PBL cells assessed as reduction in cell proliferation after 72 hrs by MTS assay
[10] = Induction of basal contraction tone in isolated Wistar rat aorta rings at 10 uM after 10 mins in presence K60 solution (reference value: 0.2 +/- 0.2%); assay type: tissue-based
[11] = Increase in PGF2alpha-induced contractile response in isolated Wistar rat aorta rings at 10 uM after 10 mins; assay type: tissue-based
Outline: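 Rat aortic rings 2–3 mm in PSS at 37°C, 95% O₂/5% CO₂, pH 7.4, isometric tension at 2 g resting force. Rings were kept if K60 contraction was ≥1.5 g and ACh (10 µM) relaxation ≥15%. Compound (10 µM) or DMSO 0.1% was given for 10 min, then cumulative PGF2α 1 nM–30 µM. Hill fits gave pD2 and Emax as % of K60. N = 6.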

PBL [12] = assay: Cytotoxicity against human PBL cells assessed as reduction in cell viability after 72 hrs by MTS assay; assay type: cell-based
Outline: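 PBMCs from healthy donors were isolated on a Ficoll gradient and cultured overnight at 37°C in RPMI-1640 with 10% FCS. Non-adherent cells were set at 5 × 10⁵/mL with PHA 2.5 µg/mL (proliferating) or without it (quiescent). Serial dilutions 0.001–25 µM final (10 mM DMSO stocks) were applied for 72 h at 37°C, and viability was read by MTS.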

Tubulin (Homo sapiens) [13] = target: T1, Tubulin (Homo sapiens) (UniProt P68371+Q9H4B7+P0DPH7+P68366+Q13509+Q71U36+P04350+Q3ZCM7+P07437+P68363+Q9BQE3+Q6PEY2+Q13885+Q9BVA1+Q9BUF5); assay: Inhibition of tubulin polymerization in human U87MG cells assessed as formation of disorganized actin network at 10 nM after 24 hrs by Hoechst-33258 staining based inverted microscopy; assay type: cell-based
Outline: (§2)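 U87-MG on chamber slides, 24 h with 5 or 10 nM, control 0.1% DMSO. Fixed in 2% paraformaldehyde, permeabilized with 0.25% Triton X-100, blocked with BSA/goat serum. Stained with mouse anti-β-tubulin overnight at 4°C, then Alexa 647 anti-mouse plus Hoechst 33258 for 2 h, then Alexa 488 phalloidin for F-actin. Imaged on an inverted microscope with a 60X oil objective.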

A549 [14] = assay: Potency index, ratio of combretastatin A-4 IC50 to compound IC50 for antiproliferative activity against human A549 cells; assay type: functional
Tubulin (Homo sapiens) [15] = target: T1, Tubulin (Homo sapiens); assay: Inhibition of tubulin polymerization in human U87MG cells assessed as shrinkage of microtubule spindles at 10 nM after 24 hrs by Hoechst-33258 staining based inverted microscopy; assay type: cell-based; outline: as §2
Tubulin (Homo sapiens) [16] = target: T1, Tubulin (Homo sapiens); assay: Inhibition of tubulin polymerization in human U87MG cells assessed as multinucleation at 10 nM after 24 hrs by Hoechst-33258 staining based inverted microscopy; assay type: cell-based; outline: as §2
U-87 MG [17] = assay: Cell cycle arrest in human U87MG cells assessed as accumulation at G2/M phase at 20 nM after 24 hrs by propidium iodide staining based flow cytometry; assay type: functional; conditions: U-87MG ATCC
Outline: (§3)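 Exponentially growing HCT116 (RPMI 1640) or U87-MG (DMEM, 4.5 g/L glucose) cells, each medium with 10% FCS and 1% glutamine, treated 24 h at 20 nM in DMSO, with a DMSO control. DNA content measured by propidium iodide staining and flow cytometry.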

HCT-116 [18] = assay: Cell cycle arrest in human HCT116 cells assessed as accumulation at G2/M phase at 20 nM after 24 hrs by propidium iodide staining based flow cytometry; assay type: functional; outline: as §3
Tubulin (Homo sapiens) [19] = target: T1, Tubulin (Homo sapiens); assay: Inhibition of tubulin polymerization in human U87MG cells assessed as formation of disorganized microtubule network at 5 nM after 24 hrs by Hoechst-33258 staining based inverted microscopy; assay type: cell-based; outline: as §2

IC50 (HCT-116 [1]): 85 nM
Compound: COc1ccc(C(C)c2cc(OC)c(OC)c(OC)c2)cc1F (stereo not given)

IC50 (HCT-116 [1]): 3000 nM
Compound: COc1cc(C(C)c2ccc(OC(F)(F)F)c(N)c2)cc(OC)c1OC (stereo not given)

IC50 (K562): 0.4 nM
remaining at 2 h, 5 µM [5]: 13.6%
IC50 (K-562R): 0.1 nM
inhibition (Tubulin (Homo sapiens) [13]): Active
IC50 [2]: 2000 nM
inhibition (Tubulin (Homo sapiens) [15]): Active
Activity [10]: 2.1%
remaining at 2 h, 5 µM [6]: 100%
pD2 [11]: 5.94
inhibition (Tubulin (Homo sapiens) [16]): Active
remaining at 2 h, 5 µM [7]: < 5%
IC50 (HCT-116 [1]): 0.9 nM
IC50 (A549 [3]): 2 nM
IC50 (U-87 MG [4]): 0.2 nM
IC50 (MCF7): 1.5 nM
microsomal CLint at 5 µM [8]: 43 µL/min/mg
inhibition (Tubulin (Homo sapiens) [19]): Active
Compound: COc1ccc(C(=C(F)F)c2cc(OC)c(OC)c(OC)c2)cc1N
IC50 (PBL [9]): > 10000 nM
Ratio IC50 (A549 [14]): 90
Activity (U-87 MG [17]): Active
Activity (HCT-116 [18]): Active
IC50 (PBL [12]): > 10000 nM

IC50 (HCT-116 [1]): 18 nM
Compound: COc1cc(C(C)c2ccc(OC(F)F)c(N)c2)cc(OC)c1OC (stereo not given)

IC50 (HCT-116 [1]): 5000 nM
Compound: COc1cc(C(C)c2ccc(OC(F)(F)F)c(F)c2)cc(OC)c1OC (stereo not given)

IC50 (HCT-116 [1]): > 10000 nM
Compound: COc1ccc(C(C)c2cc(OC)c(OC)c(OC)c2)cc1OC(F)(F)F (stereo not given)

IC50 (HCT-116 [1]): 30 nM
Compound: COc1ccc(C(c2cc(OC)c(OC)c(OC)c2)C(F)F)cc1O (stereo not given)

IC50 (HCT-116 [1]): > 10000 nM
Compound: COc1cc(C(C)c2ccc(OC(F)(F)F)cc2)cc(OC)c1OC (stereo not given)

Continued, compound first:

Compound: C=C(c1ccc(OC(F)F)c(N)c1)c1cc(C)nc2ccccc12
IC50 (HCT-116 [1]): 20.2 nM

Compound: C=C(c1ccc(OC(F)(F)F)cc1)c1c(OC)cc(OC)cc1OC
IC50 (HCT-116 [1]): > 10000 nM

Compound: C=C(c1ccc(OC)c(OC(F)(F)F)c1)c1cc(OC)c(OC)c(OC)c1
IC50 (HCT-116 [1]): 1500 nM

Compound: C=C(c1ccc(OC)c(F)c1)c1cc(OC)c(OC)c(OC)c1
IC50 (K562): 6 nM
IC50 (K-562R): 2 nM
IC50 [2]: 4000 nM
IC50 (HCT-116 [1]): 7 nM
IC50 (A549 [3]): 8 nM
IC50 (U-87 MG [4]): 8 nM
IC50 (MCF7): 1 nM

Compound: C=C(c1ccc(OC)c(N)c1)c1cc(F)c(F)c(F)c1
IC50 (HCT-116 [1]): 100 nM

Compound: COc1ccc(C(=C(F)F)c2cc(OC)c(OC)c(OC)c2)cc1O
IC50 (K562): 2.2 nM
remaining at 2 h, 5 µM [5]: 5%
IC50 (K-562R): 0.2 nM
IC50 [2]: 2000 nM
remaining at 2 h, 5 µM [6]: 100%
remaining at 2 h, 5 µM [7]: 20%
IC50 (HCT-116 [1]): 2 nM
IC50 (A549 [3]): 2 nM
IC50 (U-87 MG [4]): 0.3 nM
IC50 (MCF7): 0.6 nM
microsomal CLint at 5 µM [8]: 64 µL/min/mg

Compound: C=C(c1ccc(OC(F)F)c(N)c1)c1cc(OC)c(OC)c(OC)c1
IC50 (K562): 4 nM
IC50 (PBL [9]): > 10000 nM
remaining at 2 h, 5 µM [5]: 3.3%
IC50 (K-562R): 0.15 nM
IC50 [2]: 400 nM
Activity [10]: 2.2%
remaining at 2 h, 5 µM [6]: 100%
pD2 [11]: 5.87
remaining at 2 h, 5 µM [7]: 9%
IC50 (HCT-116 [1]): 1 nM
IC50 (A549 [3]): 2.2 nM
IC50 (U-87 MG [4]): 0.6 nM
IC50 (MCF7): 2 nM
microsomal CLint at 5 µM [8]: 13.6 µL/min/mg
IC50 (PBL [12]): > 10000 nM

Compound: C=C(c1cc(OC)c(OC)c(OC)c1)c1ccc(OC(F)(F)F)c([N+](=O)[O-])c1
IC50 (HCT-116 [1]): 4000 nM

Compound: C=C(c1ccc(OC(F)(F)F)cc1)c1cc(OC)cc(OC)c1
IC50 (HCT-116 [1]): > 10000 nM

Compound: C=C(c1ccc(OC(F)(F)F)c(N)c1)c1cc(OC)c(OC)c(OC)c1
IC50 (HCT-116 [1]): 200 nM

Compound: C=C(c1ccc(OC(F)(F)F)c(F)c1)c1cc(OC)c(OC)c(OC)c1
IC50 (HCT-116 [1]): 2000 nM

Compound: C=C(c1cc(OC)cc(OC)c1)c1ccc(OC(F)(F)F)c([N+](=O)[O-])c1
IC50 (HCT-116 [1]): > 10000 nM

Compound: C=C(c1ccc(OC)c(N)c1)c1cc(OC)c(OC)c(OC)c1
IC50 (K562): 5 nM
remaining at 2 h, 5 µM [5]: 11.6%
IC50 (K-562R): 2 nM
IC50 [2]: 2200 nM
Activity [10]: 1.6%
remaining at 2 h, 5 µM [6]: 94%
pD2 [11]: 5.79
remaining at 2 h, 5 µM [7]: 6%
IC50 (HCT-116 [1]): 2 nM
IC50 (A549 [3]): 7 nM
IC50 (U-87 MG [4]): 9 nM
IC50 (MCF7): 2.9 nM
microsomal CLint at 5 µM [8]: 46 µL/min/mg

Compound: C=C(c1ccc(OC(F)(F)F)cc1)c1cc(OC)c(OC)c(OC)c1
IC50 (HCT-116 [1]): 5000 nM

Compound: C=C(c1ccc(OC)c(O)c1)c1cc(OC)c(OC)c(OC)c1
IC50 (K-562R): 2.2 nM
IC50 [2]: 2000 nM
IC50 (A549 [3]): 20 nM
IC50 (U-87 MG [4]): 8 nM
IC50 (MCF7): 8 nM

Compound: COc1ccc(/C=C\c2cc(OC)c(OC)c(OC)c2)cc1O [COMBRETASTATIN A4]
IC50 (K562): 6 nM
IC50 (PBL [9]): 100 to 500 nM
IC50 (K-562R): 23 nM
IC50 [2]: 2100 nM
Activity [10]: 0.7%
pD2 [11]: 5.73
IC50 (U-87 MG [4]): 3 nM
IC50 (MCF7): 8 nM
IC50 (PBL [12]): > 10000 nM

Compound: COc1cc(C(=C(F)F)c2ccc(OC(F)F)c(N)c2)cc(OC)c1OC
IC50 (HCT-116 [1]): 9.14 nM
